Shown are actives, neighbours in structure and some others; about 2% of the full set was active somewhere.
NR2E3 ag-1: NR2E3 (human) agonism; 0.12% of 320,000 active; GST-NR2E3/biotin-RetCOR TR-FRET, 1536-well; Q9Y5X4; inhibition of corepressor binding, % at 4.78 µM; AID 2300;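 active means percent inhibition above the cutoff of mean plus 3 SD of all tested compounds, set per screening campaign, cut at about 20% in these data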
Target sequence (Q9Y5X4 whole entry, looked up): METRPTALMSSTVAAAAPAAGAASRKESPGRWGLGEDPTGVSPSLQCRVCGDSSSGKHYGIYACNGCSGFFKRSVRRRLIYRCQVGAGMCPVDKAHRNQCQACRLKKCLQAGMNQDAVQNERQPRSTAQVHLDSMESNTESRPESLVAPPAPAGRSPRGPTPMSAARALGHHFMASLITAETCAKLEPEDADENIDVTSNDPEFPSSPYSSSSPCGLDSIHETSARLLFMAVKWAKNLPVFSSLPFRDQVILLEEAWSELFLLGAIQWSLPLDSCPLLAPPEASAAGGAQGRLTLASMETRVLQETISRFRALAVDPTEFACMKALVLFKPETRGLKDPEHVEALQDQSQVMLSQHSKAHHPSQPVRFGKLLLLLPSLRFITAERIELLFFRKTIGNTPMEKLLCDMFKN
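System: GST-tagged NR2E3 plus biotinylated RetCOR corepressor; Amount: 1.35 nM GST-tagged NR2E3 final; Dosing: single nominal compound dose of 4.8 µM; Schedule: 5 h incubation at 4 °C; Technique: TR-FRET with europium anti-GST and streptavidin-D2, 340 nm excitation; Controls: biotin wells as high control, 0.6% DMSO wells as low control.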
GAA850 FXN act: frataxin GAA850 promoter activation; HEK293 lucGAA850 FXN promoter luciferase reporter, 24 h; percent of 10 µM SAHA response; activation, % at 6 µM; 0.56% of 360,000 active;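 active means activation above the average of all compounds screened plus 3 SD, cutoff fixed separately per campaign, cut at about 7.5% in these data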
T cell modulator: T cell immune modulators affecting CD8 T cell-vesicle binding | 0.068% of 330,000 active | 2C CD8+ T cell-vesicle binding, flow cytometry; stronger effect = lower value | response (vesicle binding), % at 7 µM;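 active means response, share of CD8 T cells binding vesicles, and their 90th percentile fluorescence all below set limits, cut at about 80% in these data, passing the limit was not always enough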;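 further: values below 100% mean blocked vesicle binding to the CD8+ T cells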
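Read-out – percent CD8+ FL2 mean versus row control · System – murine 2C transgenic CD8+ T lymphocytes · Times – 1.5 h cell–vesicle binding at 37 °C, then 20 min icy labelling · Control set – naked vesicles low, QL9 vesicles with vehicle high · Detection – cytometric PE anti-B7-1 and Alexa647 anti-CD8 signals after 1% paraformaldehyde fixation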
NR2E3 ag-2: human photoreceptor-specific nuclear receptor agonism; CHO-S Gal4-NCOR/VP16-NR2E3 two-hybrid, luciferase; AID 602229; inhibition of corepressor binding, % at 3.98 µM; Q9Y5X4; 0.35% of 360,000 active;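 active means inhibition above the mean of all tested compounds plus 3 SD, cut at about 70% in these data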;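 further: higher means lower luciferase signal from less NR2E3 corepressor binding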
Myeloid diff MLP: compounds promoting myeloid differentiation; ER-HoxA9 myeloid progenitors, lysozyme-GFP differentiation, flow cytometry; calls only at 10 µM; 1% of 360,000 active; AID 624256;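 active means normalized GFP-positive differentiation at or above the plate's own cutoff, the solvent-only control mean plus 3 SD; inconclusive means no clear call, values can overlap the other calls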;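 further: cells exposed to compound for four days before flow analysis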
GAA30 FXN cntr: activates GAA30 frataxin promoter, counter-screen for GAA850 activators; shares compounds with GAA850 FXN act; HEK293 lucGAA30 FXN promoter luciferase, 24 h; DMSO = 0%, 5 µM ipriflavone = 100%; activation, % at 6 µM; 66% of 1,900 active;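 active means mean activation above the mean of solvent-only control wells plus 3 SD, cut at about 22% in these data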;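 further: counterscreen of GAA850 promoter hits where activity marks nonselective or luminescence artifacts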
FXN GAA850 conf: GAA850 FXN promoter activation confirmation. shares compounds with GAA850 FXN act. activation, % at 6 µM. HEK293 lucGAA850 FXN promoter luciferase reporter, 24 h; 100% = activation by SAHA. AID 588351. 86% of 1,900 active;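 active means mean activation above a set limit taken from the primary screen, cut at about 8% in these data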
Of the large screens only hits and unclear results are named; the others gave an inactive call (follow-up assays come after a bar, where shown).

Cc1ccc(Cl)cc1NC(=O)C(Cc1ccccc1)N1C(=O)C2C3CCC(C3)C2C1=O (configuration not stated)	GAA850 FXN act 15 | GAA30 FXN cntr inactive | FXN GAA850 conf 9.4
COc1ncccc1C(=O)NC1CCCc2c1cnn2-c1cc(C)cc(C)c1 (configuration not stated)	none
COc1ccc(-n2c(C)cc(C(=O)CN3C(=O)c4ccccc4C3=O)c2C)cc1	none
CCN(CC)S(=O)(=O)c1ccc2c(c1)C(=NO)c1cc(S(=O)(=O)N(CC)CC)ccc1-2	GAA850 FXN act 10, Myeloid diff MLP inconclusive | GAA30 FXN cntr inactive | FXN GAA850 conf 19
CC(=O)Nc1ccc(CN(C)c2c(C)nc3ccc(C(=O)N4CCN(C(=O)c5ccco5)CC4)cn23)cc1	none (no result: NR2E3 ag-1, T cell modulator)
Cc1c(C(=O)NCc2ccccc2)sc(=O)n1Cc1ccccc1F	none (no result: NR2E3 ag-1, T cell modulator)
CCOC(=O)CC1(C)Sc2ccccc2N1S(=O)(=O)c1ccc(C)cc1 (configuration not stated)	none (no result: NR2E3 ag-1, GAA850 FXN act, T cell modulator, NR2E3 ag-2)
COc1ccc(NC(=O)Nc2cccc(OC)c2)cc1	none
COc1ccc(NC(=S)Nc2ccccn2)c(OC)c1	GAA850 FXN act 8.1 | GAA30 FXN cntr 107.0 | FXN GAA850 conf 46.0
Cc1ccc(Cl)cc1N1CCN(Cc2nc3c(c(=O)[nH]c(=O)n3C)n2Cc2ccccc2F)CC1	none
Cc1ccc(S(=O)(=O)NCCC(=O)N2CCN(c3cccc(Cl)c3)CC2)cc1C	GAA850 FXN act 10.6 | GAA30 FXN cntr inactive | FXN GAA850 conf inactive
CCn1c2ccccc2c2cc(NC(=O)CSc3nnc(-c4cccc(OC)c4)n3N)ccc21	GAA850 FXN act 8.4 | GAA30 FXN cntr inactive | FXN GAA850 conf 9.0
CC(C)n1cnc2c(Nc3cccc(Cl)c3)nc(NCCCO)nc21	GAA850 FXN act 8.7, Myeloid diff MLP active | GAA30 FXN cntr 53 | FXN GAA850 conf 15
CCNc1nc(N)nc(-c2cc(Cl)ccc2O)n1	GAA850 FXN act 17 | GAA30 FXN cntr 151 | FXN GAA850 conf 93
O=C1CCCCc2sc(Br)c([N+](=O)[O-])c2N1	none
COc1ccc(C(=O)N/N=C(\C)c2ccccn2)cc1OC	Myeloid diff MLP inconclusive
CCCN1C[C@@H](C)[C@@H](OC)CN(C)C(=O)c2ccc(NC(=O)c3cccc(F)c3)cc2OC[C@H]1C	none (no result: NR2E3 ag-1, GAA850 FXN act, T cell modulator, NR2E3 ag-2)
S=C(NCCc1ccccc1)Nc1ccccn1	GAA850 FXN act 8.0 | GAA30 FXN cntr 98 | FXN GAA850 conf 30
COCCn1c(SCC(=O)Nc2ccccc2OC)nc2c([nH]c3ccccc32)c1=O	GAA850 FXN act 8.0 | GAA30 FXN cntr inactive | FXN GAA850 conf 7.9
COc1ccc(C2C=C(C34CC5CC(CC(C5)C3)C4)NC(=S)N2)cc1OC (configuration not stated)	GAA850 FXN act 7.7 | GAA30 FXN cntr inactive | FXN GAA850 conf 11
CC(C)(C)OC(=O)N1CCCN(C(=O)c2ccc(Cl)cc2)CC1	none
Cc1nc(/N=C(\N)NC(=O)c2ccccc2)nc2ccccc12	GAA850 FXN act 8.3 | GAA30 FXN cntr 97 | FXN GAA850 conf 33
Cc1ccc(CNC(=O)CC2(CC3=NS(=O)(=O)c4ccccc4N3)CCCC2)cc1	none
COCCNC(=O)C1(C)CCCN(Cc2noc(-c3ccccc3OC)n2)C1 (configuration not stated)	none (no result: NR2E3 ag-1, T cell modulator)
CC12CCC=CC1=C(C=O)C1C2CCC2(C)C(O)CCC12 (configuration not stated)	none (no result: NR2E3 ag-1, T cell modulator)
Cc1ccc(C(=O)c2sc3nc4c(cc3c2N)CCC4)cc1	GAA850 FXN act 8.4 | GAA30 FXN cntr 100 | FXN GAA850 conf 41
O=C1[C@H]2[C@@H](c3ccc(F)cc3)N3C(=O)N(c4ccccc4)C(=O)[C@@]3(Cc3ccccc3)[C@H]2C(=O)N1C1CCCCC1	GAA850 FXN act 10.2 | GAA30 FXN cntr 23.2 | FXN GAA850 conf inactive
CC[C@@]12C(=O)N(c3ccc(C)cc3)C(=O)N1[C@H](c1ccc(OC)cc1)[C@@H]1C(=O)N(C(C)(C)C)C(=O)[C@@H]12	GAA850 FXN act 12 | GAA30 FXN cntr 33 | FXN GAA850 conf 13
c1ccc2nc3c(nc2c1)c1ccccc1n3CCN1CCOCC1	GAA850 FXN act 12 (no result: Myeloid diff MLP) | GAA30 FXN cntr 52 | FXN GAA850 conf 24
CC(=O)Nc1ccc2c(c1)Cc1cc(N3C(=O)C=CC3=O)ccc1-2	GAA850 FXN act 11 (no result: NR2E3 ag-1, T cell modulator) | GAA30 FXN cntr inactive | FXN GAA850 conf inactive
O=C1C=C(c2ccccc2Oc2ccccc2)C[C@@H](c2ccc(F)cc2)C1	none (no result: NR2E3 ag-1, T cell modulator)
NC(=O)c1cccc(-c2coc3c(C(=O)NCCc4ccccc4)cccc23)c1	none (no result: NR2E3 ag-1, T cell modulator)
COC(=O)C(Cc1ccc(O)cc1)NC(=O)Cn1cc(C)c(=O)[nH]c1=O (configuration not stated)	none (no result: NR2E3 ag-1, T cell modulator)
CCc1ccc2oc(-c3cc(N)cc(C)c3O)nc2c1	GAA850 FXN act 7.7 | GAA30 FXN cntr 81 | FXN GAA850 conf 40
CC1CCCN(c2sc(S(C)(=O)=O)nc2S(=O)(=O)c2ccc(Cl)cc2)C1 (configuration not stated)	none
CC(=O)Nc1ccc(CN(C)c2c(C)nc3ccc(C(=O)N4CCN(C(C)=O)CC4)cn23)cc1	none (no result: NR2E3 ag-1, T cell modulator)
Clc1ccc2ccc3cccnc3c2n1	none (no result: NR2E3 ag-1)
OCCN1CCN(Cc2cc(Cl)c3cccnc3c2O)CC1	none
CC(=O)Oc1ccc(C(=O)Nc2cccc(C(=O)c3ccc(C)c(C)c3)c2)cc1	none
COc1ccc(-c2ccc(=O)n(Cc3cc(=O)n4ccccc4n3)n2)cc1	GAA850 FXN act 8.1 | GAA30 FXN cntr inactive | FXN GAA850 conf 8.8
COc1ccc(-c2nnc3sc(C4CCCCC4)nn23)cc1OC	GAA850 FXN act 8.8 | GAA30 FXN cntr inactive | FXN GAA850 conf 11
